Data from ChEMBL document CHEMBL1157419, “Bioactive isocoumarins isolated from the endophytic fungus Microdochium bolleyi” (2008).

These molecules were tested on Priestia megaterium (assay: Antimicrobial activity against Bacillus megaterium by agar diffusion method). Conditions: not given.
Assay type: functional
Summary of the method: (§1)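 Test substance dissolved in acetone at 1 mg/mL, and 50 µL (50 µg) applied to a sterile 9 mm filter disk. Disk placed on NB agar, then sprayed with a suspension of the test bacterium (E. coli Gram-negative; B. megaterium Gram-positive). Acetone run as a solvent control.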

Molecule | inhibition zone (IZ) [mm]
COc1cc2c(c(O)c1OC)C(=O)O[C@@H]1C[C@H](C[C@H](C)O)O[C@H]21 | 6
COc1cc2c(c(O)c1OC)C(=O)O[C@@H]1C[C@H](C[C@@H](C)O)O[C@H]21 | 0
CCC[C@@H](O)C[C@H]1OC(=O)c2c(cc(OC)c(OC)c2O)[C@H]1O | 7
C[C@@H]1C[C@@H]([C@H](O)CC2CC(=O)NC(=O)C2)C(=O)[C@@H](C)C1 [CYCLOHEXIMIDE] | 0
CCC[C@H]1C[C@H]2OC(=O)c3c(cc(OC)c(OC)c3O)[C@H]2O1 [MONOCERIN] | 6
CN(C)[C@@H]1C(O)=C(C(N)=O)C(=O)[C@@]2(O)C(O)=C3C(=O)c4c(O)cccc4[C@@](C)(O)[C@H]3C[C@@H]12 [TETRACYCLINE] | 18
NYSTATIN | 0

The molecules below were run on [Chlorella] fusca (assay: Antimicrobial activity against Chlorella fusca by agar diffusion method). Conditions: not given.
Assay type: functional, Scenedesmus fuscus
Summary of the method: (§2)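 Test substance dissolved in acetone at 1 mg/mL, and 50 µL (50 µg) pipetted onto a sterile 9 mm filter disk. Disk laid on MPY agar, then sprayed with a suspension of the fungus M. violaceum or the alga C. fusca. Acetone tested as a solvent control.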

Molecule | inhibition zone (IZ) [mm]
COc1cc2c(c(O)c1OC)C(=O)O[C@@H]1C[C@H](C[C@H](C)O)O[C@H]21 | 10
COc1cc2c(c(O)c1OC)C(=O)O[C@@H]1C[C@H](C[C@@H](C)O)O[C@H]21 | 6
CCC[C@@H](O)C[C@H]1OC(=O)c2c(cc(OC)c(OC)c2O)[C@H]1O | 10
C[C@@H]1C[C@@H]([C@H](O)CC2CC(=O)NC(=O)C2)C(=O)[C@@H](C)C1 [CYCLOHEXIMIDE] | 50
CCC[C@H]1C[C@H]2OC(=O)c3c(cc(OC)c(OC)c3O)[C@H]2O1 [MONOCERIN] | 8
CN(C)[C@@H]1C(O)=C(C(N)=O)C(=O)[C@@]2(O)C(O)=C3C(=O)c4c(O)cccc4[C@@](C)(O)[C@H]3C[C@@H]12 [TETRACYCLINE] | 0

Same assay, conditions: Scenedesmus fuscus

Molecule | inhibition zone (IZ) [mm]
NYSTATIN | 20

These molecules were tested on Microbotryum violaceum (assay: Antimicrobial activity against Microbotryum violaceum by agar diffusion method). Conditions: not given.
Assay type: functional
Summary of the method: as §2

Molecule | inhibition zone (IZ) [mm]
COc1cc2c(c(O)c1OC)C(=O)O[C@@H]1C[C@H](C[C@H](C)O)O[C@H]21 | 9
COc1cc2c(c(O)c1OC)C(=O)O[C@@H]1C[C@H](C[C@@H](C)O)O[C@H]21 | 7
CCC[C@@H](O)C[C@H]1OC(=O)c2c(cc(OC)c(OC)c2O)[C@H]1O | 9
C[C@@H]1C[C@@H]([C@H](O)CC2CC(=O)NC(=O)C2)C(=O)[C@@H](C)C1 [CYCLOHEXIMIDE] | 35
CCC[C@H]1C[C@H]2OC(=O)c3c(cc(OC)c(OC)c3O)[C@H]2O1 [MONOCERIN] | 23
CN(C)[C@@H]1C(O)=C(C(N)=O)C(=O)[C@@]2(O)C(O)=C3C(=O)c4c(O)cccc4[C@@](C)(O)[C@H]3C[C@@H]12 [TETRACYCLINE] | 10
NYSTATIN | 0

What follows are molecules tested on Escherichia coli (assay: Antimicrobial activity against Escherichia coli by agar diffusion method). Conditions: not given.
Assay type: functional
Summary of the method: as §1

Molecule | inhibition zone (IZ) [mm]
COc1cc2c(c(O)c1OC)C(=O)O[C@@H]1C[C@H](C[C@H](C)O)O[C@H]21 | 8
COc1cc2c(c(O)c1OC)C(=O)O[C@@H]1C[C@H](C[C@@H](C)O)O[C@H]21 | 0
CCC[C@@H](O)C[C@H]1OC(=O)c2c(cc(OC)c(OC)c2O)[C@H]1O | 10
C[C@@H]1C[C@@H]([C@H](O)CC2CC(=O)NC(=O)C2)C(=O)[C@@H](C)C1 [CYCLOHEXIMIDE] | 0
CCC[C@H]1C[C@H]2OC(=O)c3c(cc(OC)c(OC)c3O)[C@H]2O1 [MONOCERIN] | 10
CN(C)[C@@H]1C(O)=C(C(N)=O)C(=O)[C@@]2(O)C(O)=C3C(=O)c4c(O)cccc4[C@@](C)(O)[C@H]3C[C@@H]12 [TETRACYCLINE] | 18
NYSTATIN | 0
